We go through 34 compounds from ChEMBL document CHEMBL1153845, “New derivatives of 3,5-substituted-1,4,2-dioxazoles: synthesis and activity against Entamoeba histolytica” (Eur J Med Chem, 2009).

A short description of data set [1]: Cytotoxicity against HEK cells after 44 hrs by MTT assay. Format: cell-based. The conditions noted are these: Homo sapiens, HEK293, 44 h. The gist of the method:
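Transformed human kidney epithelial (Graham) cells kept at 37 °C in 5% CO₂. Trypsinized cells at 0.5 million cells/ml plated with compounds for 44 h, then 2 mM MTT for a further 4 h. Formazan dissolved in DMSO, absorbance 540 nm with 690 nm reference, % viability vs controls. Three independent experiments.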
Background: Tetrazolium assays rely on reduction of a dye to a coloured formazan, in cell work by metabolically active cells.

The nature of data set [2]: Safety index, ratio of IC50 for HEK cells to IC50 for Entamoeba histolytica HM-1:IMSS. The class given is toxicity, cell-based, HEK293. The settings on record: human, HEK cells (versus Entamoeba histolytica HM-1:IMSS); read-out: Ratio IC50.
The next data set deals with Entamoeba histolytica. As to the kind of experiment: Antiamnesic activity against Entamoeba histolytica HM-1:IMSS after 72 hrs by trypan blue exclusion assay. The class given is functional, organism-based. A digest of the protocol:
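Microdilution in TYIS-33 medium, trophozoites counted by haemocytometer with trypan blue viability check, 1.7 × 10⁴ organisms/well. Plates gassed with N₂ 10 min, 37 °C for 72 h. Washed with 0.9% NaCl, methanol-fixed, eosin-stained, dye released with 0.1 N NaOH, OD 490 nm. % inhibition vs log dose, IC50 by linear regression. Metronidazole standard. Three independent experiments.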

The mark [3] stands for this setting: in the assay text read “Antiamoebic” for “Antiamnesic”.

One may read the IC50 as the point on the concentration scale where inhibition reaches its midpoint.

For the compound `CC1(c2ccccn2)ON=C(c2ccccc2Cl)O1` (stereo unspecified), the IC50 was > 100000 nM in data set [1] and 1620 nM in the data set on Entamoeba histolytica. For the same compound, the selectivity ratio in data set [2] was > 61.7.
For `CCc1ccc(C2ON=C(c3ccccc3Cl)O2)cc1` (stereo unspecified) the same measures were > 100000 nM, > 1800 nM and > 55.5.
For the compound `CCc1ccc(C2ON=C(c3ccc(Cl)cc3)O2)cc1` (stereo unspecified), the results for the IC50 (in data set [1]; with Entamoeba histolytica) were > 100000 nM and > 1800 nM, respectively. In addition, the selectivity ratio in data set [2] is > 55.5.
For `CC1(c2cccc(Br)c2)ON=C(c2cccc(Cl)c2)O1` (stereo unspecified) the same measures were > 100000 nM, > 1800 nM and > 55.5.
For `CCC1(c2cccc(Cl)c2)ON=C(c2ccc(Cl)cc2)O1` (stereo unspecified) the same measures were > 100000 nM, > 1800 nM and > 55.5.
For `Clc1ccc(C2=NOC(c3ccccc3Cl)O2)cc1` (stereo unspecified) the same measures were > 100000 nM, 480 nM and > 208.
For `Clc1ccc(C2=NOC(c3cccc(Cl)c3)O2)cc1` (stereo unspecified), the IC50 is > 100000 nM in data set [1] and 860 nM in the data set with Entamoeba histolytica (setting [3]). Moreover, in data set [2], the selectivity ratio is > 116.
Regarding `CC1(c2ccc(Cl)cc2)ON=C(c2ccc(Cl)cc2)O1` (stereo unspecified), the IC50 in data set [1] was > 100000 nM; with Entamoeba histolytica, > 1800 nM. In addition, the selectivity ratio in data set [2] was > 55.5.
The corresponding values for `CC1(c2cccc(Br)c2)ON=C(c2ccc(Cl)cc2)O1` (stereo unspecified) are > 100000 nM, > 1800 nM and > 55.5.
Turning to `Clc1ccc(C2=NOC(c3ccc(Cl)c(Cl)c3)O2)cc1` (stereo unspecified), the IC50 in data set [1] was > 100000 nM; in the data set with Entamoeba histolytica (setting [3]), 1130 nM. In addition, the selectivity ratio in data set [2] was > 88.5.
In the case of `Clc1ccc(C2=NOC(c3ccc(Cl)cc3)O2)cc1` (stereo unspecified), the IC50 in data set [1] was > 100000 nM; with Entamoeba histolytica (setting [3]) it was 530 nM. Moreover, the selectivity ratio in data set [2] was > 189.
On to `Cc1ccc(C2ON=C(c3ccc(Cl)cc3)O2)cc1` (stereo unspecified), for which the IC50 in data set [1] was > 100000 nM; in the data set on Entamoeba histolytica, > 1800 nM. Moreover, the selectivity ratio in data set [2] is > 55.5.
The corresponding values for `Clc1ccc(C2ON=C(c3ccccc3Cl)O2)cc1` (stereo unspecified) are > 100000 nM, 510 nM and > 196.
Regarding `Cc1ccc(C2ON=C(c3ccccc3Cl)O2)cc1` (stereo unspecified), the figures for the half-inhibitory concentration (IC50) (in data set [1]; with Entamoeba histolytica) were > 100000 nM and > 1800 nM, respectively. In addition, in data set [2], the selectivity ratio was > 55.5.
Regarding `CC1(c2ccc(Cl)cc2)ON=C(c2cccc(Cl)c2)O1` (stereo unspecified), the IC50 was > 100000 nM in data set [1] and > 1800 nM in the data set on Entamoeba histolytica (setting [3]). The selectivity ratio in data set [2] is > 55.5.
Take `CCC1(c2cccc(Cl)c2)ON=C(c2cccc(Cl)c2)O1` (stereo unspecified): the IC50 in data set [1] is > 100000 nM; in the data set on Entamoeba histolytica, > 1800 nM. In addition, in data set [2], the selectivity ratio was > 55.5.
As for `Clc1cccc(C2=NOC(c3ccccc3Cl)O2)c1` (stereo unspecified), the figures for the IC50 (in data set [1]; in the data set on Entamoeba histolytica (setting [3])) were > 100000 nM and 620 nM, respectively. For the same compound, in data set [2], the selectivity ratio is > 161.
In the case of `CCC1(c2cccc(Cl)c2)ON=C(c2ccccc2Cl)O1` (stereo unspecified), the IC50 is > 100000 nM in data set [1] and > 1800 nM in the data set with Entamoeba histolytica. Moreover, the selectivity ratio in data set [2] is > 55.5.
For `CC1(c2cccc(Br)c2)ON=C(c2ccccc2Cl)O1` (stereo unspecified) the same measures were > 100000 nM, > 1800 nM and > 55.5.
The corresponding values for `Clc1ccccc1C1=NOC(c2ccccc2Cl)O1` (stereo unspecified) are > 100000 nM, 410 nM and > 244.
The corresponding values for `Clc1cccc(C2=NOC(c3ccc(Cl)c(Cl)c3)O2)c1` (stereo unspecified) are > 100000 nM, 1210 nM and > 82.6.
As for `Clc1cccc(C2=NOC(c3cccc(Cl)c3)O2)c1` (stereo unspecified), the figures for the IC50 (in data set [1]; in the data set on Entamoeba histolytica (setting [3])) were > 100000 nM and 910 nM, respectively. For the same compound, the selectivity ratio in data set [2] was > 110.
For `Clc1ccc(C2ON=C(c3ccccc3Cl)O2)cc1Cl` (stereo unspecified), the results for the IC50 (in data set [1]; with Entamoeba histolytica) were > 100000 nM and 810 nM, respectively. In addition, in data set [2], the selectivity ratio was > 124.
Turning to `Clc1ccc(C2ON=C(c3cccc(Cl)c3)O2)cc1` (stereo unspecified), the IC50 in data set [1] is > 100000 nM; in the data set on Entamoeba histolytica (setting [3]) it was 710 nM. In addition, in data set [2], the selectivity ratio was > 141.
For `CCc1ccc(C2ON=C(c3cccc(Cl)c3)O2)cc1` (stereo unspecified) the same measures were > 100000 nM, > 1800 nM and > 55.5.
As for `CCC1(c2cccc(Br)c2)ON=C(c2ccc(Cl)cc2)O1` (stereo unspecified), the figures for the IC50 (in data set [1]; in the data set with Entamoeba histolytica) were > 100000 nM and > 1800 nM, respectively. Besides, the selectivity ratio in data set [2] is > 55.5.
For the compound `CC1(c2ccc(Cl)cc2)ON=C(c2ccccc2Cl)O1` (stereo unspecified), the values for the IC50 (in data set [1]; in the data set with Entamoeba histolytica) were > 100000 nM and > 1800 nM, respectively. In data set [2], the selectivity ratio is > 55.5.
Turning to `CC1(c2ccccn2)ON=C(c2cccc(Cl)c2)O1` (stereo unspecified), the IC50 in data set [1] was > 100000 nM; in the data set on Entamoeba histolytica, 1730 nM. In addition, the selectivity ratio in data set [2] is > 57.8.
For `CC1(c2ccccn2)ON=C(c2ccc(Cl)cc2)O1` (stereo unspecified) the same measures were > 100000 nM, 1580 nM and > 63.3.
Take `Cc1ccc(C2ON=C(c3cccc(Cl)c3)O2)cc1` (stereo unspecified): the IC50 in data set [1] was > 100000 nM; with Entamoeba histolytica (setting [3]) it was > 1800 nM. Further, in data set [2], the selectivity ratio was > 55.5.
Take `CCC1(c2cccc(Br)c2)ON=C(c2cccc(Cl)c2)O1` (stereo unspecified): the results for the IC50 (in data set [1]; in the data set with Entamoeba histolytica) were > 100000 nM and > 1800 nM, respectively. The selectivity ratio in data set [2] was > 55.5.
`CCC1(c2cccc(Br)c2)ON=C(c2ccccc2Cl)O1` (stereo unspecified): the IC50 is > 100000 nM in data set [1] and > 1800 nM in the data set on Entamoeba histolytica. The selectivity ratio in data set [2] is > 55.5.
The corresponding values for `Clc1cccc(C2ON=C(c3ccccc3Cl)O2)c1` (stereo unspecified) are > 100000 nM, 720 nM and > 139.
`Cc1ncc([N+](=O)[O-])n1CCO` [METRONIDAZOLE]: the IC50 in data set [1] is > 100000 nM. The selectivity ratio in data set [2] is > 55.5.
